The test system of series [1] is Human alphaherpesvirus 1. Kind of series: Antiviral activity against HSV1 KOS ATCC VR1493 infected in African green monkey Vero cells assessed as reduction in virus yield at 10 uM treated at 2 hrs post infection measured 48 hrs post infection by flow cytometric analysis relative to control. Format: functional, organism-based.
In series [2] the test system is Human alphaherpesvirus 1. Kind of series: Antiviral activity against HSV1 KOS ATCC VR1493 infected in African green monkey Vero cells assessed as reduction in EGFP-positive cells at 10 uM treated at 2 hrs post infection measured 24 hrs post infection by flow cytometric analysis relative to control. Format: functional. In outline: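 Vero cells infected with EGFP-expressing HSV-1 at MOI 1, then given medium with 10 μM test agent (DMSO vehicle) at 2 hpi. Percentage of EGFP+ cells read by flow cytometry at 24 hpi against untreated infected cultures. Mean of three independent experiments, SD.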

Series [3] concerns Human alphaherpesvirus 1. Kind of series: Antiviral activity against HSV1 KOS ATCC VR1493 infected in human iPSC cells assessed as viral DNA replication at 10 uM measured 24 hrs post infection by FISH analysis. In kind it is functional, organism-based. Summed up: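 HSV-1-infected iPSC-neurons (MOI 0.3), treated with 10 μM at 2 hpi. Fluorescent in situ hybridisation with HSV-1 DNA probe to detect viral DNA replication at 24 hpi.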

The test system of series [4] is Human alphaherpesvirus 1. The experiment in a line: Antiviral activity against HSV1 KOS ATCC VR1493 infected in human iPSC cells assessed as reduction in expression of DNA polymerase gene at 50 uM measured 24 hrs post infection by RT-qPCR analysis. In kind it is functional, organism-based. Summed up: (§1)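 Human iPSC-derived neurons were infected with engineered HSV-1 at MOI 0.3 and treated 2 hpi (DMSO vehicle). RNA was taken 24 hpi, and viral ICP4 and viral DNA polymerase transcripts were quantified by RT-qPCR relative to infected untreated cells.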
On the technique in general: In qPCR the cycle at which signal appears reflects the starting amount.

The test system of series [5] is Human alphaherpesvirus 1. Kind of series: Antiviral activity against HSV1 KOS ATCC VR1493 infected in African green monkey Vero cells assessed as viral titre at 50 uM treated at 2 hrs post infection measured 48 hrs post infection by […] relative to control. In kind it is functional.
Series [6] relates to Human alphaherpesvirus 1. Kind of series: Antiviral activity against HSV1 KOS ATCC VR1493 infected in human iPSC cells assessed as reduction in expression of ICP4 gene at 50 uM measured 24 hrs post infection by RT-qPCR analysis. Format: functional, organism-based. In outline: as §1
Series [7] concerns Human alphaherpesvirus 1. The experiment in a line: Antiviral activity against HSV1 KOS ATCC VR1493 infected in human iPSC cells assessed as reduction in expression of ICP4 at 50 uM measured 24 hrs post infection by western blot analysis. Format: functional, organism-based. (In general: Immunoblotting shows a protein as a band on a membrane.)
Series [8] relates to Human alphaherpesvirus 1. The experiment in a line: Antiviral activity against HSV1 KOS ATCC VR1493 infected in human iPSC cells assessed as viral DNA replication at 50 uM measured 24 hrs post infection by FISH analysis. Format: functional, organism-based. In outline: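 iPSC-derived neurons were infected with engineered HSV-1 at MOI 0.3 and given drug 2 hpi. Viral DNA replication was scored by fluorescent in situ hybridization with an HSV-1 DNA probe, counting hybridizing signals.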

Series [9] in a line: Cytotoxicity against human iPSC cells assessed as cell viability at 0.1 to 50 uM after 24 to 48 hrs by live/dead fixable viability dye-based flow cytometric analysis. Summed up:
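Viability of iPSC-neurons exposed to test agent over 100 nM to 50 μM.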

Series [10] relates to Human alphaherpesvirus 1. Kind of series: Antiviral activity against HSV1 KOS ATCC VR1493 infected in human iPSC-derived neurons assessed as reduction in EGFP-positive cells treated at 2 hrs post infection measured 24 hrs post infection by flow cytometric analysis. The conditions noted are these: Human alphaherpesvirus 1, KOS ATCC VR1493, iPSC-derived neurons. (A flow cytometer gives signals particle by particle.)

Series [11] is described as follows: Cytotoxicity against human ARPE19 cells assessed as cell viability at 0.1 to 50 uM after 24 to 48 hrs by live/dead fixable viability dye-based flow cytometric analysis. The conditions noted are these: arpe-19, 50 µM.
Series [12] concerns Human alphaherpesvirus 1. Kind of series: Antiviral activity against HSV1 KOS ATCC VR1493 infected in human iPSC cells assessed as reduction in virus yield at 10 uM treated at 2 hrs post infection measured 48 hrs post infection by flow cytometric analysis relative to control. In kind it is functional, organism-based.
For series [13], the system named is Human alphaherpesvirus 1. The experiment in a line: Antiviral activity against HSV1 KOS ATCC VR1493 infected in human iPSC cells assessed as reduction in EGFP-positive cells at 10 uM treated at 2 hrs post infection measured 24 hrs post infection by flow cytometric analysis relative to control. Format: functional. Summed up: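 Human iPSC-derived neurons infected with engineered EGFP HSV-1 at MOI 0.3 and treated with 10 μM at 2 hpi (DMSO vehicle). Percentage of EGFP+ cells measured by flow cytometry at 24 hpi relative to untreated infected cultures. Average of three independent experiments, SD.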

Series [14] concerns Human alphaherpesvirus 1. Kind of series: Induction of sodium butyrate-induced reactivation of HSV1 KOS ATCC VR1493 infected in human iPSC cells assessed as reduction in EGFP/RFP-positive cells at 10 uM measured after 5 days of withdrawal by flow cytometric analysis relative to 5BVdU/[…]-treated cells. Format: functional, organism-based.
The subject of series [15] is Human alphaherpesvirus 3. The experiment in a line: Antiviral activity against VZV infected in human ARPE19 cells at 10 uM treated at 2 hrs post infection measured 48 hrs post infection by luciferase assay relative to control. Format: functional. Summed up:
(§2)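 ARPE-19 retinal pigment epithelial cells infected with VZV carrying luciferase under the late ORF9 promoter at 1000 PFU/well. Compound added 2 hpi. Luciferase counts per second read at 48 hpi.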

Series [16] concerns Human alphaherpesvirus 1. Kind of series: Antiviral activity against HSV1 KOS ATCC VR1493 infected in human iPSC cells assessed as reduction in viral DNA copy at 10 uM measured 24 hrs post infection by RT-qPCR analysis relative to control. Format: functional. Summed up:
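iPSC-neurons infected with HSV-1 (MOI 0.3) and treated with 10 μM at 2 hpi. DNA extracted at 24 hpi. Viral DNA copy number measured by qPCR relative to infected untreated cells.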

Series [17] relates to Human alphaherpesvirus 1. Kind of series: Induction of sodium butyrate-induced reactivation of HSV1 KOS ATCC VR1493 infected in human iPSC cells assessed as increase in EGFP-positive cells at 10 uM measured after 5 days of withdrawal by flow cytometric analysis relative to 5BVdU/IFN-alpha-treated cells. In kind it is functional.
For series [18], the system named is Human alphaherpesvirus 1. Kind of series: Antiviral activity against HSV1 KOS ATCC VR1493 infected in human iPSC cells assessed as reduction in expression of DNA polymerase gene at 10 uM measured 24 hrs post infection by RT-qPCR analysis. In kind it is functional, organism-based. Summed up: (§3)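 iPSC-neurons infected with HSV-1 (MOI 0.3) and treated with 10 μM at 2 hpi. RT-qPCR of ICP4 and viral DNA polymerase transcripts at 24 hpi.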

For series [19], the system named is Human alphaherpesvirus 3. The experiment in a line: Antiviral activity against VZV infected in human ARPE19 cells treated at 2 hrs post infection measured 48 hrs post infection by luciferase assay. Format: functional, organism-based. The conditions noted are these: Human alphaherpesvirus 3, ARPE-19. In outline:
as §2

Series [20] concerns Human alphaherpesvirus 1. Kind of series: Induction of sodium butyrate-induced reactivation of HSV1 KOS ATCC VR1493 infected in human iPSC cells assessed as decrease in EGFP MFI at 10 uM measured after 5 days of withdrawal relative to 5BVdU/IFN-alpha-treated cells. Format: functional.
In series [21] the test system is Human alphaherpesvirus 1. The experiment in a line: Induction of sodium butyrate-induced reactivation of HSV1 KOS ATCC VR1493 infected in human iPSC cells assessed as decrease in EGFP/RFP MFI at 10 uM measured after 5 days of withdrawal relative to 5BVdU/IFN-alpha-treated cells. Format: functional, organism-based.
Series [22] concerns Human alphaherpesvirus 1. Kind of series: Antiviral activity against HSV1 KOS ATCC VR1493 infected in human iPSC cells assessed as reduction in expression of ICP4 at 10 uM measured 24 hrs post infection by western blot analysis. Format: functional, organism-based.
The subject of series [23] is Human alphaherpesvirus 1. The experiment in a line: Induction of sodium butyrate-induced reactivation of HSV1 KOS ATCC VR1493 infected in human iPSC cells assessed as decrease in EGFP MFI at 10 uM measured after 5 days of withdrawal in presence of IFN-alpha relative to 5BVdU/IFN-alpha-treated cells. Format: functional.
Series [24] concerns Human alphaherpesvirus 1. Kind of series: Antiviral activity against HSV1 KOS ATCC VR1493 infected in human iPSC cells assessed as reduction in expression of ICP4 gene at 10 uM measured 24 hrs post infection by RT-qPCR analysis. In kind it is functional, organism-based. In outline:
as §3

Series [25] concerns Human alphaherpesvirus 1. The experiment in a line: Induction of sodium butyrate-induced reactivation of HSV1 KOS ATCC VR1493 infected in human iPSC cells assessed as reduction in EGFP/RFP-positive cells at 10 uM measured after 5 days of withdrawal in presence of IFN-alpha by flow cytometric analysis relative to 5BVdU/[…]-treated cells. Format: functional, organism-based.

The test system of series [26] is Human alphaherpesvirus 1. Kind of series: Induction of sodium butyrate-induced reactivation of HSV1 KOS ATCC VR1493 infected in human iPSC cells assessed as increase in EGFP-positive cells at 10 uM measured after 5 days of withdrawal in presence of IFN-alpha by flow cytometric analysis relative to 5BVdU/[…]-treated cells. Format: functional.
In series [27] the test system is Human alphaherpesvirus 1. The experiment in a line: Induction of sodium butyrate-induced reactivation of HSV1 KOS ATCC VR1493 infected in human iPSC cells assessed as decrease in EGFP/RFP MFI at 10 uM measured after 5 days of withdrawal in presence of IFN-alpha relative to 5BVdU/IFN-alpha-treated cells. Format: functional, organism-based.

Here are results for seven compounds from ChEMBL document CHEMBL3774324, “iPSC Neuronal Assay Identifies Amaryllidaceae Pharmacophore with Multiple Effects against Herpesvirus Infections” (ACS Med Chem Lett, 2016).

The term EC50 denotes the midpoint of the concentration-response curve.

Activity calls are given as the source filed them. No cut-off for these calls is given here.

Regarding `COC(=O)N[C@H]1C(=O)C[C@@H](O)C[C@@H]1c1ccc2c(c1)OCO2`, the result in the series with Human alphaherpesvirus 1 [1], in the series with Human alphaherpesvirus 1 [2] and in the series on Human alphaherpesvirus 1 [3] was inactive.
As to `Nc1nc2c(ncn2COCCO)c(=O)[nH]1` [ACYCLOVIR], the result in the series on Human alphaherpesvirus 1 [4], with Human alphaherpesvirus 1 [6], with Human alphaherpesvirus 1 [7] and in the series with Human alphaherpesvirus 1 [8] was Active. For the same compound, the Activity in the series on Human alphaherpesvirus 1 [5] is recorded as 33.3 PFU/ml; in [9], “Non-toxic”; in series [11], “Non-toxic”. In addition, the EC50 in the series on Human alphaherpesvirus 1 [10] was 70 nM.
`O=C1N[C@@H]2C(=C[C@H](O)[C@@H](O)[C@H]2O)c2cc3c(c(O)c21)OCO3` [NARCICLASINE]: the result in the series with Human alphaherpesvirus 1 [12], with Human alphaherpesvirus 1 [1] and in the series with Human alphaherpesvirus 1 [3] was Active. In addition, the “fold change (FC)” value with Human alphaherpesvirus 1 [2] is reported as 10.6; with Human alphaherpesvirus 1 [13] it was 69.
Take `O=C1N[C@H]2[C@H](O)C[C@@H](O)C[C@@H]2c2cc3c(cc21)OCO3`: the outcome in the series on Human alphaherpesvirus 1 [1], with Human alphaherpesvirus 1 [2] and in the series on Human alphaherpesvirus 1 [3] was inactive.
As to `O=C1N[C@H]2[C@H](O)[C@@H](O)[C@@H](O)C[C@@H]2c2cc3c(cc21)OCO3`, the outcome in the series on Human alphaherpesvirus 1 [1], with Human alphaherpesvirus 1 [2] and in the series with Human alphaherpesvirus 1 [3] was inactive.
With `O=C1N[C@H]2[C@H](O)[C@H](O)[C@@H](O)C[C@@H]2c2cc3c(cc21)OCO3`, the result in the series on Human alphaherpesvirus 1 [14], in the series with Human alphaherpesvirus 1 [12], in the series with Human alphaherpesvirus 1 [1], in the series with Human alphaherpesvirus 1 [18], in the series on Human alphaherpesvirus 1 [21] and in the series with Human alphaherpesvirus 1 [22] was Active. Moreover, the outcome with Human alphaherpesvirus 1 [3], in the series with Human alphaherpesvirus 1 [24], in the series with Human alphaherpesvirus 1 [25] and with Human alphaherpesvirus 1 [27] was Active. Further, the “fold change (FC)” value in the series on Human alphaherpesvirus 3 [15] is on record as 220; in the series on Human alphaherpesvirus 1 [16], over 1800; with Human alphaherpesvirus 1 [17], 2.9; in the series with Human alphaherpesvirus 1 [20] it was 1.6; with Human alphaherpesvirus 1 [2], 19.6; in the series with Human alphaherpesvirus 1 [23] it was 2.5. Besides, the “fold change (FC)” value amounted to 28 in the series with Human alphaherpesvirus 1 [13] and 2.1 in the series on Human alphaherpesvirus 1 [26]. Also, the EC50 with Human alphaherpesvirus 3 [19] worked out at 150 nM; with Human alphaherpesvirus 1 [10] it was 100 nM. For the same compound, the Activity result in series [9] and in [11] was “Non-toxic” each time.
Regarding `O=C1N[C@H]2[C@H](O)[C@H](O)[C@@H](O)[C@H](O)[C@@H]2c2cc3c(c(O)c21)OCO3` [PANCRATISTATIN], the outcome in the series with Human alphaherpesvirus 1 [12], in the series with Human alphaherpesvirus 1 [1] and in the series on Human alphaherpesvirus 1 [3] was Active. The results for the “fold change (FC)” value with Human alphaherpesvirus 1 [2] and in the series with Human alphaherpesvirus 1 [13] were 8.3 and 62, respectively.
